# Measured values pooled from the literature.
# Medium: plasma
SMILES,test system,setting,endpoint,value
Cc1ccc(OCC(=O)N[C@@H](Cc2c[nH]c3ccccc23)C(=O)OC(C)C)cc1,male Sprague-Dawley mouse,"oral, 20 mg/kg",clearance,32.3 mL/min/kg
OCc1nc2ccc(NCc3ccc(C(F)(F)F)cc3)cc2[nH]1,male BALB/c mouse,"intravenous, 1 mg/kg",CL/F,3.7 L/h/kg
NCc1ccc(-c2nn(Cc3ccccc3)c3ccccc23)o1,male CD-1 mouse,"intravenous, 5 mg/kg",C0,1520 ng/mL
NCc1cc2c(cc1F)C(=O)N(C1CCC(=O)NC1=O)C2 (stereo not drawn),male CD-1 mouse,"intravenous, 1 mg/kg",C0,2000 ng/mL
CCOC(=O)C1=C(CN2CCC[C@@H]2C(=O)Nc2ccc(B(O)O)cc2)NC(c2nccs2)=N[C@H]1c1ccc(F)cc1Br,CD-1 mouse,"intravenous, 2 mg/kg",C0,2160 ng/mL
OCc1ccc(-c2nn(Cc3ccccc3)c3ccccc23)o1,male CD-1 mouse,"intravenous, 5 mg/kg",C0,5100 ng/mL
CN(C)C(=O)c1cc2cnc(Nc3ccc(-c4ccc5c(=O)cc(N6CCOCC6)oc5c4)cc3)nc2n1C1CCCC1.Cl,BALB/c mouse,"oral, 20 mg/kg",CL/F,2.6 L/h/kg
Cc1ncsc1-c1ccc([C@H](C)NC(=O)[C@@H]2C[C@@H](O)CN2C(=O)[C@@H](NC(=O)CCc2ccc(C#Cc3ccc(C(=O)NCCCn4cc(-c5ccc6c(c5)CCN6C(=O)Cc5cccc(OC(F)(F)F)c5)c5c(N)ncnc54)cc3)cn2)C(C)(C)C)cc1,male C57BL/6 mouse,"intravenous, 1 mg/kg",clearance,2.5 mL/min/kg
C[C@H]1Oc2cc(cnc2N)-c2c(nn(C)c2C#N)CN(C)C(=O)c2ccc(F)cc21,male Sprague-Dawley rat,"oral, 5 mg/kg, single dose",Tmax,1.5 h
O=C1CCC(N2Cc3cc(CO)c(F)cc3C2=O)C(=O)N1 (stereo not drawn),male CD-1 mouse,"intravenous, 1 mg/kg",C0,2190 ng/mL
Cc1ncsc1-c1ccc([C@H](CC(=O)N2CCN(c3ccc(C#Cc4ccc(C(=O)N5CCC(n6cc(-c7ccc8c(c7)CCN8C(=O)Cc7cccc(OC(F)(F)F)c7)c7c(N)ncnc76)CC5)cc4)cn3)CC2)NC(=O)[C@@H]2C[C@@H](O)CN2C(=O)[C@@H](NC(=O)C2(F)CC2)C(C)(C)C)cc1,male C57BL/6 mouse,"intravenous, 1 mg/kg",clearance,2.3 mL/min/kg
C=CCn1c(=O)c2cnc(Nc3ccc(N4CCN(C)CC4)cc3)nc2n1-c1ccc2c(n1)[C@@](O)(CC)CC2,dog,"oral, 10 mg/kg",Cmax,2100 nM
